# SKN-1 block: inhibitors of C. elegans SKN-1; C. elegans VP596 Pgst-4::GFP/RFP ratio, acrylamide-induced, 24 h; inhibition, % at 21.8 µM; 0.49% of 360,000 active; AID 624304;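 active = interference check ratio from 0.5 to 1.5 plus GFP to RFP signal ratio inhibition reaching or exceeding a fixed threshold, cut at about 30% in these data, passing the limit was not always enough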
# NRP1-CendR mod: NRP-1/CendR interaction modulation; O14786; FAM-RPARPAR peptide binding to NRP-1, fluorescence polarization; inhibition, % at 25 µM; 0.85% of 360,000 active; AID 602438;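 active = inhibition or corrected inhibition above about 18%, plus a signal ratio from 0.5 to 1.5, limit read from the data, passing the limit was not always enough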
# Target sequence (O14786 whole entry, looked up): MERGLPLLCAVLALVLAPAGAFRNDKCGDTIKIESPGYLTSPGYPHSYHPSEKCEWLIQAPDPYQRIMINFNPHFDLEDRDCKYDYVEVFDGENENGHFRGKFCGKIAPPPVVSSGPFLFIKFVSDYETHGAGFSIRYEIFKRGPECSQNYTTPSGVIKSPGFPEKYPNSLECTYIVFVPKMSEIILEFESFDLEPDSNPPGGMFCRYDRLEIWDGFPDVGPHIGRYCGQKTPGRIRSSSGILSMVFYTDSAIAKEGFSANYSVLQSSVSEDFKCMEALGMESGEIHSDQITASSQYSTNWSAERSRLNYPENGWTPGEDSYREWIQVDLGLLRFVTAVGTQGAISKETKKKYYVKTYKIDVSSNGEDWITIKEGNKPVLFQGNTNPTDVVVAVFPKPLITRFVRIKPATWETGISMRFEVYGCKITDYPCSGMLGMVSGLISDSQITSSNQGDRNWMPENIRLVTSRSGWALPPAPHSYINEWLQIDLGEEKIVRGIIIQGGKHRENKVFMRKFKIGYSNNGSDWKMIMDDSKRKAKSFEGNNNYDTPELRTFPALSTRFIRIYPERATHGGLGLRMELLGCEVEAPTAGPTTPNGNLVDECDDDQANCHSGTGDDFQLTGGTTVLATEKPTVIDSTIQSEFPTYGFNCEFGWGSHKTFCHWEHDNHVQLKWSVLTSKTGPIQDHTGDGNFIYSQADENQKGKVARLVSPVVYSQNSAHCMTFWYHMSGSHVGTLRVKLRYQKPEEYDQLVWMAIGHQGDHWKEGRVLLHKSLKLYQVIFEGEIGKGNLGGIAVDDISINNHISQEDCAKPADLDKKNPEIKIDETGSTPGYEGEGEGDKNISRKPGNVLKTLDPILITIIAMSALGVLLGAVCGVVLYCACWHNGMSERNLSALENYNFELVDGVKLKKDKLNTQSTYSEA
# MT1-MMP act inh: inhibitors of human MT1-MMP activation. AID 651647. HT1080 RFP-PRO-GFP cells, GFP/RFP ratio fluorescence, overnight; percent of plate control window, DMSO zero. GFP/RFP ratio change, % at 20 µM. 0.061% of 360,000 active;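 active = GFP/RFP ratio change of at least 30% with cell ATP level not reduced by more than half and red fluorescence within 50% of control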
#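 Material – HT1080 RFP-PRO-GFP cells · Control set – DMSO wells and RFP-L50D-GFP cells · Incubation – overnight cell settling, then overnight compound exposure, 37 °C, 5% CO2 · Compound dosing – single-point 20 µM compound, 1% DMSO · Read-out – GFP/RFP fluorescence ratio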
# hiPSC survival: hiPSC single-cell survival enhancement; survival enhancement, % at 20 µM; 0.044% of 360,000 active; ATPlite luminescence; 100% = ROCK inhibitor wells, 0% = DMSO; AID 602274; in the data active = survival enhancement above about 18%;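 also: cells exposed to compounds for 16 hours before the ATP read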
# Numbers without * were called inactive. The list is not random: actives were taken first. Their share in the collection is about 1.4%.
SMILES,SKN-1 block,NRP1-CendR mod,MT1-MMP act inh,hiPSC survival
COc1ccc(S(=O)(=O)N2CCOC2CNC(=O)C(=O)NCc2ccc3c(c2)OCO3)cc1 (stereo not drawn),6,23*,0,0
CN(C)S(=O)(=O)c1ccc(-c2csc(N/N=C/c3ccco3)n2)cc1,3,-12,-11,0
Cc1noc(C)c1S(=O)(=O)N(C)C[C@H]1OCCCC[C@@H](C)Oc2ccc(NS(=O)(=O)c3cn(C)cn3)cc2C(=O)N([C@H](C)CO)C[C@@H]1C,12,26*,4,0
Cn1cnnc1SCC(=O)Nc1cccc(S(=O)(=O)N2CCCCCC2)c1,-5,1,6,6
Cc1nnc(NC(=O)CSc2nnc(CCc3nc4ccccc4[nH]3)n2C)s1,2,8,-4,-1
COc1ccc(-c2noc(CN(C(=O)c3ccc4c(c3)OCO4)C(C)C)n2)cc1,-7,28*,-1,-1
CC(C)(C)OC(=O)NCC12C=CC(O1)C1C(=O)N(Cc3ccccc3)C(=O)C12 (stereo not drawn),37*,9,-2,-2
C[C@H]1CN([C@@H](C)CO)C(=O)CCCn2nncc2CO[C@@H]1CN(C)Cc1ccc(C(F)(F)F)cc1,5,-8,-3,0
COC(=O)c1ccc(N/C=C\C(=O)c2ccc3c(c2)OCO3)cc1,11,22*,7,-2
Cc1cc(C)n2c(SCC(=O)Nc3cccc(S(N)(=O)=O)c3)nnc2n1,10,24*,1,0
C[C@@H]1CN([C@@H](C)CO)C(=O)c2cccc(NS(C)(=O)=O)c2O[C@H]1CN(C)Cc1ccc(C(=O)O)cc1,4,26*,-1,0
Cc1cccc(N(CC(=O)NC(C)(C)C)C(=O)CCC(=O)Nc2nccs2)c1,5,-2,0,0
COc1cc(-c2nc(-c3ccc(Br)o3)no2)cc(OC)c1OC,5,-10,7,-1
c1ccc(CNn2nnc3ccccc32)cc1,11,23*,2,-2
CCCCCCn1c(SCCN2CCOCC2)nc2c1c(=O)[nH]c(=O)n2C,-2,2,4,26*
C/C(=C\C(=O)c1ccc(C)o1)Nc1ccc(C(=O)O)cc1C,-6,2,1,0
Nc1n[nH]c2cc(=O)n(-c3cccc(C(F)(F)F)c3)nc12,5,0,6,-1
CC(C)CNC(=S)N1CCC(C(=O)c2ccc(F)cc2)CC1,-9,10,0,-1
Fc1ccc(-c2csc(-c3ccncc3)n2)cc1,70*,-14,-5,0
O=C(c1ccc(C#Cc2ccccc2)o1)N1CCN(c2ccccn2)CC1,8,40*,8,1
CC(=O)Nc1ccc(NC(=O)C2CCN(c3c(Cc4ccccc4)c(C)nc4ncnn34)CC2)cc1,4,0,4,0
COc1ccccc1/C=C/C(=O)NCC(=O)N/N=C(/C)c1ccco1,8,1,0,-1
COc1ccc(CC(=O)OCc2cc3ccc(C)cc3[nH]c2=O)cc1,2,0,3,-1
CC1=C/C(=C(/c2ccc(O)c(C)c2)c2ccccc2S(=O)(=O)O)C=CC1=O,16,9,10,0
CCCCCCCCNC(=O)C(CCC(=O)OCc1ccccc1)NC(C)=O (stereo not drawn),53*,9,-6,0
SMILES,SKN-1 block,NRP1-CendR mod,MT1-MMP act inh,hiPSC survival
Clc1cccc(CSc2ccc(-c3ccco3)nn2)c1,67*,-7,2,0
CCOC(=O)c1c(=O)n(O)c2ccc(OC)cc2[n+]1[O-],-4,25*,-30,2
O=C(Nc1ccc(C2CC2(Cl)Cl)cc1)c1ccccc1Br (stereo not drawn),47*,-2,2,1
COc1ccc(F)cc1C(=O)C1CCCN(C(=O)c2cccc(N(C)C)c2)C1 (stereo not drawn),7,-3,1,1
CCCNC(=O)C1(C)CCCN(C(=O)c2ccc3sccc3c2)C1 (stereo not drawn),15,0,7,-2
CC(Nc1nc(-c2ccc(F)cc2)cs1)c1nc2cc(C(F)(F)F)ccc2n1CCOCCO (stereo not drawn),-2,28*,0,0
C#CCOCCOCCOCCNc1nc(N2CCN(C(=O)[C@H](CCCCN)n3cc([C@@H](N)[C@H](C)CC)nn3)CC2)nc(N2CCN(C(=O)[C@H](CCCCN)n3cc([C@@H](N)CC(N)=O)nn3)CC2)n1,14,14,-1,-3
O=C(CSc1nnc(CNC(=O)c2ccco2)o1)Nc1cccc(F)c1,-14,19*,0,0
Clc1ccc(Cn2cc(Br)cn2)cc1Cl,47*,-8,-2,-1
COC(=O)CCC(=O)Nc1ccccc1C(N)=O,-8,0,-2,3

# Source: PubChem (Sanford-Burnham Center for Chemical Genomics)
